Source: PubChem BioAssay (The Scripps Research Institute Molecular Screening Center)
Only some compounds are listed: those with a hit (about 2.3% of all), similar ones and a draw of the others.
MC4R barr agon: MC4R agonists recruiting beta-arrestin, primary screen, cell-based, luminescence, agonist arm of biased-ligand search; U2OS MC4R beta-arrestin complementation; percent of melanotan II response, DMSO zero; activation, % at 8.9 µM; actives 0.98% (n = 360,000); AID 540308, 2011;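 active means activation above a per-plate cutoff, the mean activation of sample wells on that plate plus 3 SD, cut at about 8% in these data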
Target sequence (P32245 whole entry, looked up): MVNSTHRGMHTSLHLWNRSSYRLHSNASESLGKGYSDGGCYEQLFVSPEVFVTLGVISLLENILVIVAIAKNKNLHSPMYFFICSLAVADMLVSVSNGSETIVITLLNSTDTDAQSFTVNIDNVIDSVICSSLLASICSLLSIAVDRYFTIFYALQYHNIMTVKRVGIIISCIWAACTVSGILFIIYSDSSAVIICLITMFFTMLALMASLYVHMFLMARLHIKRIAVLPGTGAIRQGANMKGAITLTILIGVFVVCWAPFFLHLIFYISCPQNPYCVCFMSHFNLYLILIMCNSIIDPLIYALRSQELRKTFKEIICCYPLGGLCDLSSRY
MC4R antagonist: MC4R antagonists of cAMP signaling, primary screen, cell-based, TR-FRET, antagonist arm of biased-ligand search. Melanocortin receptor 4 (Homo sapiens), P32245. MC4R-expressing cells, MTII-stimulated cAMP, LANCE TR-FRET. inhibition, % at 6.5 µM. actives 0.48% (n = 360,000). AID 540295, 2011;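 active means inhibition above its plate's cutoff, the mean of tested wells on that plate plus 3 SD, cut at about 29% in these data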;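 further: 0% = Melanotan II alone and 100% = Melanotan II plus saturating MCL0020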
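system = U2OS cells with stable human MC4R expression | also added = Melanotan II challenge after compound preincubation | dosing = one concentration, 6.5 µM nominal | incubation = compound 30 min, challenge 1 h, detection 1 h | measured by = TR-FRET with Eu-cAMP and labeled anti-cAMP, 671 nm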
MsrA act: bovine MsrA enzyme activators, primary screen, biochemical, absorbance, HTS; Methionine sulfoxide reductase A (Bos taurus); purified bovine MsrA, absorbance read-out; activation, % at 10.6 µM; actives 0.3% (n = 360,000); in the data active means activation above about 7.5%;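 further: 0% = vehicle and 100% = reference activator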
MsrA inh: bovine MsrA enzyme inhibitors, primary screen, biochemical, absorbance, HTS. purified bovine MsrA, absorbance read-out. inhibition, % at 15.5 µM. actives 0.75% (n = 360,000); in the data active means inhibition above about 4.5%;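 further: 0% = vehicle wells with enzyme and 100% = reference inhibitor wells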
An asterisk follows results filed as active; . = no result shown.

SMILES	MC4R barr agon	MC4R antagonist	MsrA act	MsrA inh
Fc1ccc(-c2nc3c(-c4ccc(Cl)cc4)cnn3cc2CCN2CCOCC2)cc1	8.8*	6	-1	-1
CN(C)c1ccc(-c2n(C)c3ccccc3[n+]2C)cc1	0	-1	-11	4.6*
COc1ccc(/C=N/N=C2/NC(=O)C(CC(=O)O)S2)cc1OCc1ccc(Cl)cc1Cl (stereo not drawn)	-1	-2	-4	2
O=C(COc1ccccc1)Nc1ccc(CSc2ccccc2)cc1	10*	11	-2	2
CCCCOC(=O)Nc1nnc(COc2ccccc2)s1	-1	0	-8	1
Cc1c(C(=O)OCC(=O)Nc2ccc(N3CCOCC3)cc2)oc2ccccc12	9.2*	-2	-2	1
COc1ccc2ccccc2c1/C=N\NC(=O)c1cccnc1	1	-9	-2	1
Cc1cc(Oc2ccc(Br)cc2)nc(SCC(=O)c2ccccc2)n1	8.6*	5	-1	0
Cc1ccc(N(C(=O)C(F)(F)F)C(C(=O)NC2CCCCC2)c2cccs2)cc1 (stereo not drawn)	15*	11	1	0
COc1ccc(/C=C/C(=O)Nc2nonc2NC(C)=O)cc1	-2	-6	-7	4.6*
CCCCNC(=O)CCCn1c(=O)[nH]c2ccc(Br)cc2c1=O	1	3	-14	0
C/C=C(\C)C(=O)OC1[C@H](OC(C)=O)C2(CO)C(CC1(C)C)C1=CCC3C4(C)CCC(O[C@@H]5O[C@H](C(=O)O)[C@@H](O[C@@H]6O[C@H](CO)[C@@H](O)[C@H](O)[C@H]6O)[C@H](O)[C@H]5O[C@H]5O[C@H](CO)[C@@H](O)[C@H](O)[C@H]5O)[C@](C)(CO)C4CCC3(C)[C@]1(C)C[C@H]2O (stereo partly drawn)	-4	95*	-3	.
Cc1[nH]c(=O)[nH]c(=O)c1N(C)C	-2	1	-2	0
COc1cccc(C(=O)NCCC(=O)NCc2cc(=O)n(C)c(=O)n2C)c1	-1	8	-2	-1
CC(C)(C)C(=O)NCCCc1nc2ccccc2n1CCCOc1ccc(Cl)cc1	-2	8	10*	0
Cc1cc(Cl)ccc1OCC(=O)N[C@@H](Cc1ccccc1)c1nc2ccccc2[nH]1	13*	4	-8	1
CC1CCc2nc(NC(=O)CN3CCN(Cc4ccc5c(c4)OCO5)CC3)sc2C1 (stereo not drawn)	9.3*	20	0	0
CCOC(=O)C1=C(COC(=O)c2ccc([N+](=O)[O-])s2)NC(=O)NC1C (stereo not drawn)	-3	-53	19*	3
Cc1cc(NC(=O)CSc2nnc(-c3c[nH]c4ccccc34)n2-c2ccc(Cl)cc2)no1	12*	6	-1	1
CS(=O)(=O)c1nc(-c2ccc(F)cc2)cc(C(F)(F)F)n1	-2	12	-7	1
COc1cc(/C=C/C(=O)OC(C)C(=O)Nc2c(C)n(C)n(-c3ccccc3)c2=O)ccc1OCC#N (stereo not drawn)	1	-2	-9	4.6*
O=C1c2cccnc2C(Nc2ccc(Cl)cc2)N1Cc1cccs1 (stereo not drawn)	-1	-1	-3	1
CC(=O)N(c1ccccc1)C1CCCC1	0	2	0	-1
O=C(OCCOc1ccc(Br)cc1)c1ccc(Cl)nc1	9.2*	26	-1	0
Nc1nonc1-n1nnc(C(=O)N/N=C/c2ccccc2)c1CSc1ccc(Cl)cc1	9.1*	1	1	1
SMILES	MC4R barr agon	MC4R antagonist	MsrA act	MsrA inh
Cc1cccc(N=Nc2c(C)nn(-c3ccccc3)c2N)c1C	-1	13	0	1
Cc1cccc(N2CCN(S(=O)(=O)c3ccc(-c4ccc(=O)[nH]n4)o3)CC2)c1C	8.3*	16	-2	-1
Cc1ccc(/C=C2\SC(N3CCCC3)=NC2=O)cc1	.	.	.	4.6*
CCn1c(SCc2cccc(OC)c2)nc2ccccc2c1=O	1	3	-1	-1
COc1ccccc1NC(=O)c1cc2cc(Br)ccc2oc1=N	8.3*	-6	-7	1
COc1ccccc1C(=O)N(Cc1ccccc1)c1ccc(C)cc1	0	5	-1	-1
CCOc1ccc(C(C)NC(=O)Cc2ccccc2)cc1OCC (stereo not drawn)	1	10	-8	0
CCN(CC)c1nc(N)c2c(N)nc3c(c2c1C#N)CC(c1ccccc1)O3 (stereo not drawn)	2	22	-1	6.3*
O=C(NCc1ccc2c(c1)OCO2)c1c(-c2ccccc2)sc2ccccc12	21*	7	-1	0
COc1ccc(C)cc1NC(=O)c1ccc2c(c1)OCO2	-1	-4	-3	-1
COc1cc(C(=O)OCC(=O)NCc2ccc(F)cc2)ccc1OCC(C)C	8.3*	-8	0	0
CSc1cccc(NC(=O)C(=O)NCc2ccccc2)c1	8.7*	-4	-6	-1
Clc1ccc2nc(CSc3ncn[nH]3)cn2c1	-1	11	-1	0
CC(C)(C)OC(=O)N[C@@H](/C=C/c1ccccc1)C(=O)OC(C)(C)C	3	4	-9	-1
C=CCn1c(SCC(=O)Nc2nccs2)nnc1-c1cc2cccc(OC)c2o1	9.3*	1	-12	-1
Cc1cc(NC(=O)c2ccc(COc3ccc(Cl)c(C)c3)o2)no1	9.4*	-1	-3	1
Cc1ccc(C(=O)Oc2ccc(C(=O)COC(=O)c3cnccn3)cc2)cc1	1	3	-7	0
CCCCCCN1CCN(C2CN(C3CCCCC3)S(=O)(=O)C2)CC1 (stereo not drawn)	.	.	-4	0
COC(=O)c1ccc(NC(=O)CN(C)S(=O)(=O)c2ccc(OC)c(C)c2)cc1	8.3*	0	-3	0
CN1CCc2nc3sc(C(=O)C45CC6CC(CC(C6)C4)C5)c(N)c3cc2C1	12*	0	-14	0
Oc1cccc2ccc(Nc3ccccn3)nc12	8.7*	3	-1	2
COc1ccc(-c2csc3ncnc(NCCO)c23)cc1	1	-1	-4	-1
CCCc1nnc(NC(=O)c2ccncc2)s1	2	1	-8	2
N#C/C(=C\N1CCN(Cc2ccc3c(c2)OCO3)CC1)c1nc2ccccc2s1	-1	11	-2	2
C/C(=N\OCC(=O)NCC(F)(F)F)c1cc2ccccc2o1	0	15	2	1
COc1ccc(Nc2ccc3c(c2)=NC2(CCCCC2)[N+]=3[O-])cc1	-4	-24	5	15*
CCOc1ccccc1C(=O)Nc1nnc(CC)s1	0	7	3	1
O=C(OCc1cc2ccccc2[nH]c1=O)c1ccc([N+](=O)[O-])cc1	0	5	-5	1
CN(C)S(=O)(=O)N1CCC(Oc2ccc(C(=O)NC3CCOC(C)(C)C3)cc2)CC1 (stereo not drawn)	-3	21	-1	0
CCOc1ccc(NC(=O)c2ccc3[nH]c(=O)c(=O)[nH]c3c2)cc1	-2	-1	-3	4.6*
